Measurements reported in ChEMBL document CHEMBL3351553 (J Med Chem, 2014).
≈ marks a conversion by molar mass, not a printed value. Calls of active or inactive are those of the source. No cut-off for these calls is given here.

Assays:
DNA gyrase = DNA gyrase (Staphylococcus aureus, UniProt P0A0K8+P20831); assay: Inhibition of Staphylococcus aureus DNA gyrase assessed as reduction in enzyme-catalyzed supercoiling of relaxed circular pBR322 DNA by agarose gel electrophoresis; assay type: protein-complex assay
DNA gyrase, sequence (P0A0K8 whole entry): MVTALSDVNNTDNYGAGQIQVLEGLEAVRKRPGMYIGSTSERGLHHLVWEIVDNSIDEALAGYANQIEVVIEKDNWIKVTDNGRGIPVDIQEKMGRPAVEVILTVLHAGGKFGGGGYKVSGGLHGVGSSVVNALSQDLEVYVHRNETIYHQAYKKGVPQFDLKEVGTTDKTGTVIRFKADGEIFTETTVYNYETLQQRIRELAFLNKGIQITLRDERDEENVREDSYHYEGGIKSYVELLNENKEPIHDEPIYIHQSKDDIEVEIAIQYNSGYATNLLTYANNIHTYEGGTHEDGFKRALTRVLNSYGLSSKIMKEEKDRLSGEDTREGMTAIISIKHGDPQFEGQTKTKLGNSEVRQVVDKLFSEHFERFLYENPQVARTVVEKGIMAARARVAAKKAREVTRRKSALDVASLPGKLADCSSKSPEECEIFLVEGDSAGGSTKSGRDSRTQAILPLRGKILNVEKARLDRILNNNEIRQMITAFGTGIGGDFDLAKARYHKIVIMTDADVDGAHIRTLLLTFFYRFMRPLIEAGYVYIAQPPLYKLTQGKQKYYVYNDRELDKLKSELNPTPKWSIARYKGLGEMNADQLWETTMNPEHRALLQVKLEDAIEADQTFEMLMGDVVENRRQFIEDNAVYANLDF
DNA gyrase, sequence (P20831 whole entry): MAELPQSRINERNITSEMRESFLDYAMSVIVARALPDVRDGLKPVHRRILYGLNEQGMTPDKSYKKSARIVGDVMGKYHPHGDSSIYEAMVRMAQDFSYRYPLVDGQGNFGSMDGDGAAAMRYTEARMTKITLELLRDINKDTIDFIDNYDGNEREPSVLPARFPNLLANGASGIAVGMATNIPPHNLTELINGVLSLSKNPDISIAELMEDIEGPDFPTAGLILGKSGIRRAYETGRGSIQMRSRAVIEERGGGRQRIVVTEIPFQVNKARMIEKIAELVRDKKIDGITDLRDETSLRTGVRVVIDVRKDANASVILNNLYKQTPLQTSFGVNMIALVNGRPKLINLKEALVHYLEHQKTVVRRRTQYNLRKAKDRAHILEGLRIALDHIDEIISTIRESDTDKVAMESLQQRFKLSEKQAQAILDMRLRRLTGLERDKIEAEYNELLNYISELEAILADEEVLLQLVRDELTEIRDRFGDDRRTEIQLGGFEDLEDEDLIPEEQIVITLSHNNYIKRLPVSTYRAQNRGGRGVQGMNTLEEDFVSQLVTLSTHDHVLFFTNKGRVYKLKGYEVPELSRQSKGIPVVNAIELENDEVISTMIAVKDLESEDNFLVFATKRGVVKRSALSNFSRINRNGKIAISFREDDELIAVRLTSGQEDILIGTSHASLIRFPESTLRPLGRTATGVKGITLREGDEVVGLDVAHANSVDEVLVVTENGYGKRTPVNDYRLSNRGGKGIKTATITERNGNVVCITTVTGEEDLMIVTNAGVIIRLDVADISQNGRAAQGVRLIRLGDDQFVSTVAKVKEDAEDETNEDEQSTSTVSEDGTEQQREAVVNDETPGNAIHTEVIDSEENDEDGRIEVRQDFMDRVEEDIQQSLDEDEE
In short: (§1)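 Recombinant S. aureus gyrase kit, 0.5 U enzyme, relaxed pBR322 (250 ng/μL) in 40 mM HEPES·KOH pH 7.6, 10 mM Mg acetate, 10 mM DTT, 2 mM ATP, 500 mM K glutamate, 0.5 mg/mL albumin; 37 °C, 30 min.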

[1] = Inhibition of Staphylococcus aureus topoisomerase 4 assessed as reduction in decatenation of kDNA at 100 to 500 uM by gel electrophoresis method
In short: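 Compounds were in DMSO, with water or DMSO as vehicle controls. Reactions were stopped with STEB plus chloroform:isoamyl alcohol and run on 1% agarose TAE gels stained with ethidium bromide. IC50 was taken from densitometry against reactions with and without enzyme.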

[2] = target: DNA gyrase (Staphylococcus aureus) (UniProt P0A0K8+P20831); assay: Inhibition of Staphylococcus aureus DNA gyrase assessed as reduction in enzyme-catalyzed supercoiling of relaxed circular pBR322 DNA at 100 uM by agarose gel electrophoresis; assay type: protein-complex assay; in short: as §1
DNA gyrase (Staphylococcus aureus), sequence (P0A0K8 2-644 limits assumed): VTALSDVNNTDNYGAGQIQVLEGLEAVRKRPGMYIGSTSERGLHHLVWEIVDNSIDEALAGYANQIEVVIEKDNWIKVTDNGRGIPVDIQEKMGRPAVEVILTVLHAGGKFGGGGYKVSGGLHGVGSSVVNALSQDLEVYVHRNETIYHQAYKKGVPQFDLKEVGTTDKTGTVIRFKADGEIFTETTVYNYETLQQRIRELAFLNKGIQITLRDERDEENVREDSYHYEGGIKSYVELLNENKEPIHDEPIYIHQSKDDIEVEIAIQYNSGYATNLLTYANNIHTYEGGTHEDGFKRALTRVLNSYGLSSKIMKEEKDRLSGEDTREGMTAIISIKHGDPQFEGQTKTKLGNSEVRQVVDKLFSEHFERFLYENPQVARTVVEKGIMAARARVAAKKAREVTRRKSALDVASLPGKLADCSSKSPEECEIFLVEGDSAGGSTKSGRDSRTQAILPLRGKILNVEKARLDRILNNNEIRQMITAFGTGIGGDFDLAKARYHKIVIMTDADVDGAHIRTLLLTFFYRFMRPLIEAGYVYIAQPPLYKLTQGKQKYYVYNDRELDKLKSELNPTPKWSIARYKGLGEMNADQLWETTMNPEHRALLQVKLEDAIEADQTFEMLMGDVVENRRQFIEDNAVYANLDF
DNA gyrase (Staphylococcus aureus), sequence (P20831 whole entry partner): as the sequence (P20831 whole entry) above

Staphylococcus aureus [3] = assay: Antimicrobial activity against ciprofloxacin-resistant Staphylococcus aureus CRC61 incubated for 16 hrs by CLSI based method; assay type: functional; settings: CRC61, 16 h
Staphylococcus aureus [4] = assay: Antimicrobial activity against methicillin-resistant Staphylococcus aureus USA300 NRS384 incubated for 16 hrs by CLSI based method; assay type: functional; settings: USA300 NRS384, 16 h
Staphylococcus aureus [5] = assay: Antimicrobial activity against methicillin-resistant Staphylococcus aureus USA300-0114 incubated for 16 hrs by CLSI based method; assay type: functional; settings: USA300-0114, 16 h
Staphylococcus aureus [6] = assay: Antimicrobial activity against vancomycin intermediate-resistant Staphylococcus aureus Mu50 incubated for 16 hrs by CLSI based method; assay type: functional; settings: Mu50, 16 h
Staphylococcus aureus [7] = assay: Antimicrobial activity against vancomycin-resistant Staphylococcus aureus VRSA1 incubated for 16 hrs by CLSI based method; assay type: functional; settings: VRSA1, 16 h
Enterococcus faecium = assay: Antimicrobial activity against Enterococcus faecium 824-05 incubated for 16 hrs by CLSI based method; assay type: functional; settings: 824-05, 16 h
Acinetobacter baumannii = assay: Antimicrobial activity against Acinetobacter baumannii 983709 incubated for 16 hrs by CLSI based method; assay type: functional; settings: Acinetobacter baumannii, 983709, 16 h
Klebsiella pneumoniae = assay: Antimicrobial activity against Klebsiella pneumoniae CKP4 incubated for 16 hrs by CLSI based method; assay type: functional; settings: CKP4, 16 h
Escherichia coli [8] = assay: Antimicrobial activity against Escherichia coli 8314 incubated for 16 hrs by CLSI based method; assay type: functional; settings: Escherichia coli, 8314, 16 h
Escherichia coli [9] = assay: Antimicrobial activity against tolC and imp(-) containing Escherichia coli incubated for 16 hrs by CLSI based method; assay type: functional
[10] = target: Voltage-gated inwardly rectifying potassium channel KCNH2 (Homo sapiens, UniProt Q12809)
Voltage-gated inwardly rectifying potassium channel KCNH2, sequence (Q12809 whole entry): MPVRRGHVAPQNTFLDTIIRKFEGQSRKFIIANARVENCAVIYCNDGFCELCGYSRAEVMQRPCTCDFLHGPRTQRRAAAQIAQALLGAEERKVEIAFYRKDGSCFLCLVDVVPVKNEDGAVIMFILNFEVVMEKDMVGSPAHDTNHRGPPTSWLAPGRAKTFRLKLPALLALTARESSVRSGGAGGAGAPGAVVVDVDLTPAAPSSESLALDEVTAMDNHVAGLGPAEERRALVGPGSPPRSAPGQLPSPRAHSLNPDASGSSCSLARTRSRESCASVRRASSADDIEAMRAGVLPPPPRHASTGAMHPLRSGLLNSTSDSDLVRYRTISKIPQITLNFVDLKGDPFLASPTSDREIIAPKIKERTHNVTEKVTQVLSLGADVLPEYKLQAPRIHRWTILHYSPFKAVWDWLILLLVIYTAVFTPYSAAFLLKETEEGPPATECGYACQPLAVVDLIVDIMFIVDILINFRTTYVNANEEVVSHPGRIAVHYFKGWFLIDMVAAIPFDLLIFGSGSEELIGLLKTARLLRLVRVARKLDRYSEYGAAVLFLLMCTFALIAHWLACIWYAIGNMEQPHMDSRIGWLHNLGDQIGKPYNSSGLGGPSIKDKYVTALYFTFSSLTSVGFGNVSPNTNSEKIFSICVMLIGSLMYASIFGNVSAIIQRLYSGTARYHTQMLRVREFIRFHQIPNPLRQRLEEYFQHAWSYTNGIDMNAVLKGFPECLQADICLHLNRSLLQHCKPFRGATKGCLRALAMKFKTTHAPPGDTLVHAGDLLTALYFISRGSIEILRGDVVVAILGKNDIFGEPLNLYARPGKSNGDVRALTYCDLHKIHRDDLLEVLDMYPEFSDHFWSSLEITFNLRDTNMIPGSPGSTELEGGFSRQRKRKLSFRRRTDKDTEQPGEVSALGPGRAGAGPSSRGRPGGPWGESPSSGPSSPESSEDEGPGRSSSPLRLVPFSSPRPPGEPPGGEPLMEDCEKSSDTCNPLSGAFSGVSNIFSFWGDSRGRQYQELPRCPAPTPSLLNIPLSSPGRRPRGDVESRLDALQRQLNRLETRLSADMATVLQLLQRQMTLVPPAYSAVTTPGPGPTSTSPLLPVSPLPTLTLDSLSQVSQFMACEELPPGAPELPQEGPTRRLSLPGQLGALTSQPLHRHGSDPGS

Staphylococcus aureus [11] = assay: Antimicrobial activity against Staphylococcus aureus UAMS1 incubated for 16 hrs by CLSI based method; assay type: functional; settings: UAMS1, 16 h
[12] = tested on: Mycobacterium tuberculosis; assay: Antimicrobial activity against Mycobacterium tuberculosis mc2 6020 incubated for 16 hrs by alamar blue assay; assay type: functional; settings: mc2 6020, 16 h
Staphylococcus aureus [13] = assay: Antimicrobial activity against Staphylococcus aureus U1 incubated for 16 hrs by CLSI based method; assay type: functional; settings: U1, 16 h
[14] = target: T1, Ribonuclease J 2 (Staphylococcus aureus (strain COL)) (UniProt Q5HGF6); assay: Inhibition of Staphylococcus aureus RNAse J2
T1 sequence (whole entry): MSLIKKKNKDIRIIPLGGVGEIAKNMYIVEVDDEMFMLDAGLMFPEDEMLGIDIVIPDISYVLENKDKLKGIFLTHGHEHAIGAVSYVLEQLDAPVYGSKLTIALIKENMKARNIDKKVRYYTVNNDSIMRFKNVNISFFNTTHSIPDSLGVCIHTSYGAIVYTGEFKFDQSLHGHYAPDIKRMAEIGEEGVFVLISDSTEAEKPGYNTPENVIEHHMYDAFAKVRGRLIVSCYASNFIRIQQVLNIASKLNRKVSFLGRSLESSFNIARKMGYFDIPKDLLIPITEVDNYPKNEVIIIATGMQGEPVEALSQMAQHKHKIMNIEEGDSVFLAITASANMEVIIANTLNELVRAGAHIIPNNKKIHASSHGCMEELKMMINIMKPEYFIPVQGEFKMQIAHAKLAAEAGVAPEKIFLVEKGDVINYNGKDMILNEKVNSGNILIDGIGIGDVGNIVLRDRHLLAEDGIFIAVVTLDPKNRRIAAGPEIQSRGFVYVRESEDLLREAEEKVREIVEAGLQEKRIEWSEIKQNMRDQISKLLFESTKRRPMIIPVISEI

[15] = target: T2, Ribonuclease P protein component (Staphylococcus aureus (strain COL)) (UniProt Q5HCI2); assay: Inhibition of Staphylococcus aureus RnpA
T2 sequence (whole entry): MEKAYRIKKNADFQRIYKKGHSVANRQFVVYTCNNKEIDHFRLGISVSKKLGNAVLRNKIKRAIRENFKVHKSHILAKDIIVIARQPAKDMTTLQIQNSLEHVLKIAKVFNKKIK

Compound: OC(c1ccccc1)(c1ccccc1)C1CCN(Cc2ccc(-c3ccccc3)cc2)CC1
- IC50 (DNA gyrase): 125 µM
- IC50 [1]: 160 µM
- inhibition [2]: Active
- MIC (Staphylococcus aureus [3]): 4 µg/mL (≈ 9.23 µM)
- MIC (Staphylococcus aureus [4]): 4 µg/mL (≈ 9.23 µM)
- MIC (Staphylococcus aureus [5]): 8 µg/mL (≈ 18.5 µM)
- MIC (Staphylococcus aureus [6]): 8 µg/mL (≈ 18.5 µM)
- MIC (Staphylococcus aureus [7]): 8 µg/mL (≈ 18.5 µM)
- MIC (Enterococcus faecium): 8 µg/mL (≈ 18.5 µM)
- MIC (Acinetobacter baumannii): > 256 µg/mL
- MIC (Klebsiella pneumoniae): > 256 µg/mL
- MIC (Escherichia coli [8]): > 256 µg/mL
- MIC (Escherichia coli [9]): 2 µg/mL (≈ 4.61 µM)
- IC50 [10]: 0.21 µM

Compound: O=C(O)c1cn(C2CC2)c2cc(N3CCNCC3)c(F)cc2c1=O
- inhibition [2]: Active

Compound: OC(c1ccccc1)(c1ccccc1)C1CCN(CCCOc2ccc(-c3ccccc3)cc2)CC1
- MIC (Staphylococcus aureus [11]): 1 µg/mL (≈ 2.09 µM)
- IC50 (DNA gyrase): 50 µM
- IC50 [1]: 160 µM
- inhibition [2]: Active
- MIC (Staphylococcus aureus [4]): 2 µg/mL (≈ 4.19 µM)
- MIC (Staphylococcus aureus [7]): 2 µg/mL (≈ 4.19 µM)
- MIC [12]: 1 µg/mL (≈ 2.09 µM)
- MIC (Acinetobacter baumannii): > 128 µg/mL
- MIC (Klebsiella pneumoniae): > 128 µg/mL
- MIC (Escherichia coli [8]): > 128 µg/mL
- MIC (Escherichia coli [9]): 4 µg/mL (≈ 8.37 µM)
- MIC (Staphylococcus aureus [13]): 1 µg/mL (≈ 2.09 µM)
- IC50 [10]: 0.14 µM

Compound: CC(C)(C)c1ccc(C(O)CCCN2CCC(C(O)(c3ccccc3)c3ccccc3)CC2)cc1 (centres undefined) [TERFENADINE]
- IC50 [1]: 206 µM
- inhibition [14]: inactive
- inhibition [15]: inactive

Compound: COC(=O)C(C)(C)c1ccc(C(O)CCCN2CCC(C(O)(c3ccccc3)c3ccccc3)CC2)cc1 (centres undefined)
- MIC (Staphylococcus aureus [11]): > 256 µg/mL
- IC50 (DNA gyrase): > 500 µM
- IC50 [1]: > 333 µM
